PP1 inh = blocks human PP1-alpha phosphatase, a PP5 counter-screen. AID 2235. inhibition, % at 6.7 µM. P62136. purified PP1alpha, OMFP fluorescence. hit rate 0.9% among 320,000;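 active = inhibition above the mean inhibition of all tested compounds plus 3 SD, computed separately for each screening campaign, cut at about 15% in these data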
Target sequence (P62136 whole entry, looked up): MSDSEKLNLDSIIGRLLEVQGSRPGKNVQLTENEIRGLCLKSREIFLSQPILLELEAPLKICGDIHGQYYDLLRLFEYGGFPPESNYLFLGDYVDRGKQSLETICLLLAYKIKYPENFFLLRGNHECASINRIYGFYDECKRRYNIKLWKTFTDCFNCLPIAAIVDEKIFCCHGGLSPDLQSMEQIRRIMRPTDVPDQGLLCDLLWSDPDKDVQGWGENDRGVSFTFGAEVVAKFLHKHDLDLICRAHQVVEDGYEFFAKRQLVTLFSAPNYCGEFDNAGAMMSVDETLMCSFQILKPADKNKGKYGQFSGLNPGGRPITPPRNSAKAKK
EBNA-1 inhibitor = blocks EBNA-1 binding to DNA; EBNA-1 DNA binding, fluorescence polarization; inhibition, % at 14.8 µM; hit rate 0.34% among 300,000; in the data active = inhibition above about 28%
ZTA counter = counter-screen for EBNA-1 inhibitors: inhibitors of Epstein-Barr virus ZTA; ZTA-DNA binding, fluorescence polarization; inhibition, % at 11 µM; hit rate 0.15% among 320,000; AID 2234; in the data active = inhibition above about 33%
Target sequence (P03206 whole entry, looked up): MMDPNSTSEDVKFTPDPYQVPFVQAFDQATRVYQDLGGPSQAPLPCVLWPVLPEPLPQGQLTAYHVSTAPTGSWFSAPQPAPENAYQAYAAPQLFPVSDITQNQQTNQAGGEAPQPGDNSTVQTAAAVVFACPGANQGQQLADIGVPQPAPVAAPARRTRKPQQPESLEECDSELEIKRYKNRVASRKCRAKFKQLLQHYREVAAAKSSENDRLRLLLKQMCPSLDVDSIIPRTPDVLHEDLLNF
PP5 primary = inhibitors of human protein phosphatase 5 (PP5); hit rate 0.18% among 320,000; P53041; inhibition, % at 6.7 µM; purified PP5c, OMFP substrate fluorescence; AID 1987;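 active = inhibition above the campaign's mean inhibition across all tested compounds plus 3 SD, cut at about 9.5% in these data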;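 also: 0% = DMSO only and 100% = 100 µM cantharidin control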
HCV core dimer = HCV core protein dimerization inhibition; TR-FRET GST/Flag-core106 dimerization, 1536-well; inhibition, % at 5 µM; hit rate 0.33% among 300,000; AID 1899;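 active = inhibition above the mean of all tested compounds plus 3 SD, set per screening campaign, cut at about 45% in these data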
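Material: GST/Flag-tagged HCV core106 proteins. Incubation: 4 h, 22.5 °C incubation. Read-out basis: inhibition (%) from 671 over 617 nm ratio. Measured by: TR-FRET, excitation 340 nm, emission 617 and 671 nm.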
EBNA-1 inh conf = EBNA-1 (EBV) inhibition, confirmation; Recombinant EBNA-1 DBD, Cy5-DNA fluorescence polarization; AID 2292; hit rate 35% among 830; inhibition, % at 14.8 µM; shares compounds with EBNA-1 inhibitor;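 active = mean inhibition across replicates above a set limit taken from the earlier primary screen, cut at about 28% in these data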;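 also: plate controls were EBNA-1 protein with DMSO for no effect and wells lacking EBNA-1 for full effect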
ZTA DNA inh trip = ZTA (EBV) inhibition, triplicate counter-screen | shares compounds with EBNA-1 inhibitor | Zta-ZRE DNA binding, Cy5 fluorescence polarization | inhibition, % at 11.1 µM | 830 tested, under 10 active | AID 2328;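 active = mean inhibition over triplicates above a set limit taken from the primary EBNA-1 screen, cut at about 37% in these data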;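 also: purified full length Zta protein with Cy5 labeled ZRE DNA probe; 0% = Zta with DMSO and 100% = wells lacking Zta protein; inhibitors lower polarization by freeing the labeled DNA probe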
Active calls of the source: *; / = no result given. The list is not random: actives were taken first. Their share in the collection is about 1.7%.

SMILES	PP1 inh	EBNA-1 inhibitor	ZTA counter	PP5 primary	HCV core dimer	EBNA-1 inh conf	ZTA DNA inh trip
CCCC(=O)N(Cc1cc(=O)[nH]c2ccccc12)c1ccccc1OC	0	28*	-5	1	0	-2	3
COc1ccccc1NC(=S)N(Cc1ccco1)Cc1cc2cc(C)ccc2[nH]c1=O	-9	42*	-22	-8	4	-2	-13
COc1ccc(C(NC(=O)/C=C\c2ccco2)c2ccc(OC)c(OC)c2)cc1 (stereo not given)	1	39*	-5	0	8	1	16
CCOC(=O)C1(Cc2cccc(OC)c2)CCN(C/C=C/c2ccc(OC)cc2)CC1	-2	-13	-9	-10	4	/	/
COC(=O)C(=N/Nc1ccccc1C(=O)OC)/C(C)=N/O	-3	57*	9	-2	1	42*	-2
Nc1c(C(=O)Nc2ccccc2)sc2nc(-c3ccco3)ccc12	0	54*	19	2	8	59*	11
COC(=O)/C=C1/S/C(=N/NC(=O)c2ccc(Cl)cc2Cl)NC1=O	-2	6	-7	-2	0	/	/
COc1ccccc1Nc1nnc(SCC(=O)NC(=O)Nc2ccc3c(c2)OCCO3)s1	1	36*	5	2	13	15	11
COc1cc(NC(=O)c2ccc(OC)c([N+](=O)[O-])c2)ccc1NC(=O)c1ccco1	1	5	-10	3	2	/	/
Cc1cc(N/N=C/c2c(O)ccc3ccccc23)nc(-c2ccccc2O)n1	-1	49*	12	5	13	21	1
COc1cccc(/C=N/NC(=O)c2ccc(CN3c4cccc5cccc(c45)S3(=O)=O)cc2)c1	11	30*	-3	4	39	17	2
Cc1nn(C)c(C)c1NC(=O)CC12CC3CC(CC(C3)C1)C2	1	5	-7	2	-5	/	/
O=C1C(=Cc2cccn2-c2ccccc2)C(=O)c2ccccc21	10	-4	6	1	-1	/	/
CCOC(=O)c1ccc(NC(=O)CCc2nc(-c3ccc(Cl)cc3)no2)cc1	5	-2	-8	6	-12	/	/
O=C(CCCCCn1c(=S)[nH]c2ccccc2c1=O)NCc1ccc2c(c1)OCO2	-1	32*	5	0	-1	14	-3
CCC(CC)C(=O)Nc1nnc(S(=O)(=O)Nc2ccccc2C)s1	-3	10	-4	1	8	/	/
CCOc1ccc(Nc2ncnc3c2nnn3Cc2ccccc2)cc1	2	36*	-2	1	-13	9	-8
CCOc1ccsc1C(=O)O	5	4	12	-1	-17	/	/
COc1ccc(-c2cc(CCCC(=O)NCCc3ccc(OC)cc3OC)no2)cc1	4	36*	1	1	0	46*	13
CCOc1ccc(NC(=O)CN(C)C(=O)c2ccccc2CCc2ccccc2)cc1OCC	1	-7	-2	7	-1	/	/
COC(=O)c1ccc2c(=O)[nH]c(CSc3nc(-c4ccc(F)cc4)cs3)nc2c1	-2	60*	-17	3	-13	34*	12
Cn1nccc1C(=O)Nc1sc2c(c1C#N)CCCC2	0	5	-10	0	1	/	/
CCOc1ccc(NC(=O)c2cccc(NC(=O)c3ccccc3)c2)cc1	-5	46*	0	-7	-7	37*	-3
CN1C(=O)CC(C(=O)Nc2ccccc2F)SC1=Nc1ccc2c(c1)OCO2 (stereo not given)	3	28*	-2	1	-5	50*	4
Cc1cccc(-n2c(O)c(C=Nc3ccc(O)cc3)c3ccccc3c2=O)n1	-2	19	2	0	-12	/	/
SMILES	PP1 inh	EBNA-1 inhibitor	ZTA counter	PP5 primary	HCV core dimer	EBNA-1 inh conf	ZTA DNA inh trip
CC1=Nc2cccc3cccc(c23)N1	4	-4	-2	1	-43	/	/
CCOC(=O)Cc1csc(NC(=O)CSc2nc(N)c3c(C)c(C)sc3n2)n1	1	169*	3	3	2	7	5
COc1cccc(N2CC(O)=C(c3nc4ccccc4s3)C2=N)c1	-1	4	-12	2	-5	/	/
COc1ccccc1NC(=O)Cn1c2ccccc2c2nc3n(c(=O)c21)CCS3	10	44*	-15	1	7	0	-8
COc1ccc(CCNC(=O)c2sc(=S)n(C)c2N)cc1	0	28*	-10	0	-1	3	-5
CCC(C)n1c(=S)[nH]c2c(sc3ccc([N+](=O)[O-])cc32)c1=O (stereo not given)	-2	-3	-4	0	6	/	/
O=C1NC(=Nc2cccc(O)c2)S/C1=C\c1cccnc1	0	2	21	-3	5	/	/
O=C(CCn1c(=S)[nH]c2ccccc2c1=O)Nc1cccc(Cl)c1	-3	28*	7	-2	3	15	5
COC(=O)c1sc(NC(=O)COc2ccc(OC)cc2)nc1C	4	30*	13	0	5	10	9
O=C(CSc1ccc(-c2ccccc2)nn1)c1ccccc1	1	40*	-5	1	-6	-12	-5
CCCNC(=O)c1ccc2c(=O)c(O)c(-c3ccc(OC)cc3)[nH]c2c1	0	32*	4	2	-17	-6	7
CCOc1ccc(CN(C)C(=O)CNC(=O)c2sc3ccccc3c2Cl)cc1	-4	/	5	4	/	/	/
COc1ccc(C(=O)NNC(=O)CN2CCC(n3nnc4cc(F)ccc43)CC2)cc1	-2	6	-4	0	0	/	/
N#Cc1cc2c(=O)n3ccccc3nc2n(-c2ccccc2Cl)c1=O	-4	-10	-9	3	2	/	/
COC(=O)Cc1c(C)c2ccc(OC3CCCCC3=O)c(C)c2oc1=O (stereo not given)	-8	125*	24	-2	2	-1	-4
CCc1nnc(NC(=O)CSc2nc3cc4c(cc3cc2C)OCCO4)s1	0	102*	0	1	2	98*	12
CN(C)C(CNC(=O)c1ccc2c(=O)n(-c3ccccc3F)c(=S)[nH]c2c1)Cc1ccccc1 (stereo not given)	0	4	2	-1	1	/	/
O=C(OCCc1cc2ccccc2c(=O)o1)c1ccc(C(F)(F)F)cc1	1	/	11	3	/	/	/
COc1cccc(/C=C2\SC(=S)N(CCCC(=O)Nc3ccc(C(=O)O)cc3)C2=O)c1	8	4	3	1	17	/	/
COc1ccc(N2C3=C(CC4=C2CC(C)(C)CC4=O)C(=O)CC(C)(C)C3)cc1	-4	-6	8	4	-3	/	/
CC(=O)c1cccc(NC(=O)c2ccc(-c3ccccc3[N+](=O)[O-])o2)c1	-2	36*	8	4	9	4	17

Screens deposited in PubChem BioAssay by The Scripps Research Institute Molecular Screening Center.
